14 compounds from ChEMBL document CHEMBL3808340, “Development of Novel 1,2,3,4-Tetrahydroquinoline Scaffolds as Potent NF-κB Inhibitors and Cytotoxic Agents” (ACS Med Chem Lett, 2016) can be followed below.

Molecules are shown by their SMILES. Bounds are passed on as bounds.

For one assay, the system named is ACHN. In words: Cytotoxicity against human ACHN cells after 72 hrs by sulforhodamine B assay. The assay is classed as functional. A digest of the protocol: (§1)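 Sulforhodamine B staining following the NCI (USA) protocol was used to estimate cell number indirectly in six human cancer lines. GI50 is the concentration giving a 50% decrease in net cell growth, reported as the mean of three experiments.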
(In general: The SRB assay estimates cell density from bound dye.)

For the next assay, the system named is RAW264.7. As to the kind of experiment: Inhibition of LPS-induced NFkappaB (unknown origin) transcriptional activity expressed in mouse RAW264.7 cells at 100 uM incubated for 16 hrs by SEAP based reporter gene assay relative to control. In kind it is cell-based.
Assay [1] in a line: Cytotoxicity against human PC3 cells after 72 hrs by sulforhodamine B assay. Particulars: PC-3, 72 h. The assay is classed as functional. An outline of the steps: as §1
Assay [2] in a line: Inhibition of LPS-induced NFkappaB (unknown origin) transcriptional activity expressed in mouse RAW264.7 cells incubated for 16 hrs by SEAP based reporter gene assay. The assay is classed as cell-based. The following applies: RAW264.7, 16 h. Background: In a reporter assay the amount or activity of a reporter protein is the signal.
A short description of assay [3]: Cytotoxicity against human NUGC3 cells after 72 hrs by sulforhodamine B assay. Particulars: NUGC-3, 72 h. In kind it is functional. An outline of the steps:
as §1

The next assay deals with MDA-MB-231. In words: Cytotoxicity against human MDA-MB-231 cells after 72 hrs by sulforhodamine B assay. The assay is classed as functional. Particulars: MDA-MB-231, 72 h. A digest of the protocol: as §1
The species named for assay [4] is Homo sapiens. As to the kind of experiment: Potency index, ratio of KL-1156 IC50 to compound IC50 for LPS-induced NFkappaB (unknown origin) transcriptional activity expressed in mouse RAW264.7 cells. In kind it is cell-based.
Assay [5] in a line: Cytotoxicity against human HCT15 cells after 72 hrs by sulforhodamine B assay. In kind it is functional. Particulars: HCT-15, 72 h. A digest of the protocol:
as §1

The species named for assay [6] is Homo sapiens. In words: Potency index, ratio of PDTC IC50 to compound IC50 for LPS-induced NFkappaB (unknown origin) transcriptional activity expressed in mouse RAW264.7 cells. The assay is classed as cell-based.
In the next assay the test system is NCI-H23. In words: Cytotoxicity against human NCI-H23 cells after 72 hrs by sulforhodamine B assay. The assay is classed as functional. The following applies: NCI-H23, 72 h. An outline of the steps: as §1

As a reminder, the GI50 is the concentration at which growth is held to half of that of the control. A higher GI50 goes with less potent growth inhibition. A word on the inhibition: it is the change of the read-out against control, counted positive when it falls. Higher therefore signals a strong effect. Broadly, the IC50 is the concentration at which inhibition is half-maximal. A higher IC50 goes with weaker potency in that assay. For the compound `O=C(Nc1ccccc1O)C1CCc2ccccc2N1C(=O)c1ccccc1` (stereo not given), the GI50 is 4.26 µM in the assay with ACHN; 5.69 µM in assay [1]; 3.78 µM in assay [3]; 4.21 µM in the assay on MDA-MB-231; 3.83 µM in assay [5]; 3.49 µM in the assay with NCI-H23. Further, the inhibition in the assay with RAW264.7 was > 100%. Moreover, in assay [2], the IC50 worked out at 1.4 µM. Further, the Ratio IC50 worked out at 37 in the assay listed under Homo sapiens [4] and 26 in the assay filed under Homo sapiens [6].

As for `O=C(Nc1ccccc1C(F)(F)F)C1CCc2ccccc2N1C(=O)c1ccc(Cl)cc1` (stereo not given), the GI50 came out at 0.824 µM with ACHN; 0.786 µM in assay [1]; 0.551 µM in [3]; 0.533 µM with MDA-MB-231; 0.839 µM in [5]; 0.307 µM with NCI-H23. Further, in the assay on RAW264.7, the inhibition came out at 92%. Also, in [2], 2.7 µM corresponded to half-maximal inhibition (IC50). Further, the Ratio IC50 in the assay filed under Homo sapiens [4] stood at 19; in the assay filed under Homo sapiens [6] it was 13.

For the compound `O=C(Nc1ccccc1C(F)(F)F)C1CCc2ccccc2N1C(=O)c1cccc(Cl)c1` (stereo not given), the GI50 with ACHN turned out to be 0.526 µM; in [1] it was 0.729 µM; in assay [3] it was 0.754 µM; in the assay with MDA-MB-231, 0.288 µM; in [5], 0.797 µM; with NCI-H23 it was 0.292 µM. This compound also registered an inhibition in the assay on RAW264.7 of 90%. Further, the IC50 in assay [2] is 0.7 µM. In addition, the Ratio IC50 in the assay filed under Homo sapiens [4] was found to be 75; in the assay listed under Homo sapiens [6], 53.

Take `O=C(Nc1ccccc1O)C1CCc2ccccc2N1C(=O)c1ccc(Cl)cc1` (stereo not given): the GI50 is 19.6 µM in the assay on ACHN; 25.1 µM in assay [1]; 13.4 µM in [3]; 19.6 µM in the assay on MDA-MB-231; 20.2 µM in assay [5]; 19.2 µM with NCI-H23. Further, in the assay on RAW264.7, the inhibition was found to be 82%. It took 20 µM to reach half-maximal inhibition in [2] (IC50).

Turning to `O=C(Nc1cc(C(F)(F)F)cc(C(F)(F)F)c1)C1CCc2ccccc2N1C(=O)c1ccc(Cl)cc1` (stereo not given), the GI50 amounted to 2.57 µM in the assay on ACHN; 4.23 µM in assay [1]; 1.66 µM in assay [3]; 2 µM in the assay with MDA-MB-231; 2.22 µM in assay [5]; 0.889 µM in the assay with NCI-H23. Also, the inhibition with RAW264.7 is 92%. Also, the IC50 in [2] turned out to be 20 µM.

On to `O=C(Nc1ccccc1C(F)(F)F)C1CCc2ccccc2N1` (stereo not given), for which the GI50 with ACHN was 57.6 µM; in assay [1] it was 53.3 µM; in [3], 39.3 µM; in the assay with MDA-MB-231, 45.5 µM; in [5], 40.4 µM; in the assay on NCI-H23 it was 56.8 µM. Also, the inhibition with RAW264.7 is > 100%. Half-maximal inhibition in assay [2] (IC50) was put at 26 µM.

In the case of `CCCCCCCCC(=O)N1c2ccccc2CCC1C(=O)Nc1cc(C(F)(F)F)cc(C(F)(F)F)c1` (stereo not given), the GI50 in the assay with ACHN worked out at 4.52 µM; in assay [1] it was 7.43 µM; in [3], 2.23 µM; in the assay on MDA-MB-231, 7.53 µM; in assay [5], 4.97 µM; with NCI-H23, 3.23 µM. The same compound displayed an inhibition in the assay on RAW264.7 of 58%. This compound displayed an IC50 in assay [2] of 51 µM.

Turning to `O=C(Nc1ccccc1O)C1CCc2ccccc2N1` (stereo not given), the GI50 in the assay on ACHN came out at 3.99 µM; in assay [1], 4.31 µM; in [3], 2.68 µM; with MDA-MB-231, 5.26 µM; in [5], 5.61 µM; with NCI-H23, 2.23 µM. Further, the inhibition in the assay on RAW264.7 worked out at 57%. The IC50 in assay [2] is 83 µM.

Consider `O=C(Nc1ccccc1O)C1CCc2ccccc2N1C(=O)c1ccccc1Cl` (stereo not given), for which the GI50 is 44.2 µM in the assay with ACHN; 60 µM in assay [1]; 36.8 µM in assay [3]; 47.4 µM in the assay on MDA-MB-231; 44.9 µM in assay [5]; 46.9 µM in the assay with NCI-H23. In addition, the inhibition with RAW264.7 was 78%. Further, the IC50 in [2] is 20 µM.

With `CCCCCCCCC(=O)N1c2ccccc2CCC1C(=O)Nc1ccccc1C(F)(F)F` (stereo not given), the GI50 turned out to be 8.33 µM in the assay with ACHN; 4.32 µM in assay [1]; 6.18 µM in assay [3]; 3.35 µM in the assay with MDA-MB-231; 7.7 µM in assay [5]; 4.22 µM with NCI-H23. In the assay with RAW264.7, the inhibition turned out to be 63%. For the same compound, in [2], 27 µM corresponded to half-maximal inhibition (IC50).

Consider `CC(=O)N1c2ccccc2CCC1C(=O)Nc1cc(C(F)(F)F)cc(C(F)(F)F)c1` (stereo not given), for which the concentration for 50% growth inhibition (GI50) (in the assay on ACHN; in assay [1]; in assay [3]; with MDA-MB-231; in [5]; in the assay with NCI-H23) was > 70 µM throughout. In addition, the inhibition with RAW264.7 turned out to be 85%. Further, the IC50 in [2] is 23 µM.

`O=C(Nc1ccccc1C(F)(F)F)C1CCc2ccccc2N1C(=O)c1ccccc1Cl` (stereo not given): the GI50 in the assay with ACHN worked out at 3.9 µM; in [1], 5.14 µM; in assay [3] it was 2.73 µM; in the assay on MDA-MB-231, 2.53 µM; in [5] it was 4.22 µM; with NCI-H23, 2.15 µM. Also, in the assay with RAW264.7, the inhibition stood at 82%. The compound further gave an IC50 in [2] of 0.9 µM. For the same compound, the figures for the Ratio IC50 in the assay filed under Homo sapiens [4] and in the assay listed under Homo sapiens [6] were 58 and 41, respectively.

With `O=C(Nc1ccccc1)C1CCc2ccccc2N1` (stereo not given), the GI50 with ACHN was 72.9 µM; in assay [1], 110 µM; in assay [3] it was 59 µM; in the assay on MDA-MB-231, 108 µM; in [5], 109 µM; in the assay with NCI-H23 it was 97.1 µM. This compound yielded an inhibition in the assay with RAW264.7 of 85%. In assay [2], this compound came in with an IC50 of 60 µM.

Turning to `CCCC(=O)N1c2ccccc2CCC1C(=O)Nc1cc(C(F)(F)F)cc(C(F)(F)F)c1` (stereo not given), the GI50 in the assay on ACHN stood at 13.9 µM; in assay [1], 18.6 µM; in [3] it was 14.4 µM; with MDA-MB-231 it was 15.2 µM; in assay [5], 21.9 µM; with NCI-H23, 15 µM. For the same compound, in the assay with RAW264.7, the inhibition came out at 88%. Also, the IC50 in assay [2] was 20 µM.
